High-throughput results (PubChem)
A selection: hits, their analogues and other compounds. The true share with any hit is near 5%.
Mdm2-MdmX inh = inhibitors of human Mdm2-MdmX association, primary screen, cell-based, luminescence, split luciferase, SaOS-2, uHTS. actives 3% (n = 330,000). AID 485346, 2010. SaOS-2 split-luciferase Mdm2/MdmX complementation. inhibition, % at 8 µM;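 active = inhibition of at least 50% at 8 µM in the primary screen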
T cruzi inh = inhibitors of intracellular T. cruzi growth, primary screen, luminescence, NIH3T3 host cells | inhibition, % (no concentration beside the values) | actives 1.4% (n = 300,000) | T. cruzi beta-gal in NIH3T3, 90 h;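 active = mean inhibition across valid replicates above about 55%, limit read from the data; inconclusive = mean below that limit but half or more replicates reach it; inactive = mean below it, under half of replicates reach it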;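 also: signal also drops with host cell toxicity which is not excluded here; higher percent means less beta-gal luminescence so fewer parasites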
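System: NIH/3T3 fibroblasts plus reporter T. cruzi. Medium: DMEM plus 2% FBS. Probe or stimulus: 5000 reporter trypomastigotes per well. Compound: single 50 nL compound addition per well in DMSO. Incubation: co-culture of at least 90 h after 3 h attachment. Detection: GalScreen β-gal luminescence, detergent lysis, 60 min. Evaluation: parasite load inhibition, %.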
CSC inhib = cancer stem cell viability inhibitors, primary screen, luminescence | cancer stem cell-like cells viability | actives 1.1% (n = 300,000) | inhibition, % at 7.5 µM; in the data active = inhibition above about 75%; inconclusive = no clear call, values can overlap the other calls; tested in HMLE shEcad cells
UPR XBP1 act = activators of adaptive XBP1 UPR arm, primary screen, cell-based, CHO-XBP1 luciferase reporter, luminescence, uHTS. IRE1-XBP1 UPR activation; percent of tunicamycin response, DMSO as zero. activation, % at 20 µM. actives 0.33% (n = 330,000);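 active = versus positive control, 20 µM dose yields 30% or more activation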
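incubation = overnight seeding at 37 °C, 6 h compound treatment at 37 °C | assay system = CHO-XBP1 cells stably carrying IRE1-XBP1-driven luciferase reporter | input = 1000 cells per well | detection = luciferase luminescence | dosing = single point, 20 µM final compound, 1% DMSO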
UPR CHOP act = activators of apoptotic CHOP UPR arm, primary screen, cell-based, CHO-CHOP luciferase reporter, luminescence, uHTS; AID 449763, 2010; activation, % at 10 µM; UPR activation; percent of tunicamycin response over DMSO baseline; actives 0.34% (n = 330,000);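 active = at 10 µM dose, activation of 40% or more, normalized to positive control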
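Evaluation: % reporter activation, DMSO baseline versus tunicamycin full activation; System: CHO-CHOP luciferase reporter cell line; Input: 500 cells/well; Incubation: 6 h compound treatment, 37 °C; Measured by: Steady-Glo luciferase luminescence; Dosing: one dose, 10 µM in 0.5% DMSO; Buffer or medium: F12 medium, 10% FBS; Benchmarks: positive tunicamycin 10 µg/mL, negative DMSO alone.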
Beta apoptosis = inhibitors of cytokine-induced beta cell apoptosis, primary screen, luminescence | INS-1E cytokine-induced death, ATP luminescence, 48 h; percent of positive-control rescue, neutral wells zero | protection from apoptosis, % (test concentration not listed) | actives 0.8% (n = 300,000);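 active = Every replicate reaches about 75%, or at least half do and their mean reaches it too, limit read from the data; inconclusive = At least half of replicates reach the limit but their mean does not; inactive = Under half of replicates reach the limit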;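 also: higher means more ATP so stronger rescue from cytokine killing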
CHOP UPR conf = activators of apoptotic CHOP UPR arm, confirmation, cell-based, CHO-CHOP luciferase reporter, single concentration; AID 463112, 2010; actives 64% (n = 1,000); activation, % at 10 µM; shares compounds with UPR CHOP act; CHO-CHOP cells, CHOP-luciferase reporter luminescence; percent of tunicamycin response, DMSO as zero; in the data active = activation above about 33%
Each line names hits and unclear results; the compound was inactive in the other large screens (follow-up assays come after a bar, where shown).

C[C@H]1CN([C@@H](C)CO)C(=O)c2cc(NC(=O)Nc3cccc4ccccc34)ccc2O[C@@H]1CN(C)Cc1ccc(-c2ccccc2)cc1	none (no result: T cruzi inh)
O=C(N/N=C/c1ccc(Br)s1)c1ccccc1[N+](=O)[O-]	none
CC(OC(=O)c1c[nH]c2ccccc12)C(=O)N1CCCC1 (stereo not drawn)	UPR CHOP act 90 (no result: T cruzi inh, CSC inhib) | CHOP UPR conf inactive
COc1cc(S(=O)(=O)N2CCC(c3nc4ccccc4s3)CC2)ccc1S(=O)(=O)N1CC(C)CC(C)C1 (stereo not drawn)	UPR CHOP act 209.2 | CHOP UPR conf inactive
CCCCn1c(N)c(N(CCOC)C(=O)CN2C(=O)C3CCCCC3C2=O)c(=O)[nH]c1=O (stereo not drawn)	none (no result: T cruzi inh, CSC inhib)
CCC[C@@H](CN1CCC[C@H]1CN1C(N)=NC[C@@H]1Cc1ccccc1)N1C[C@@H](Cc2ccccc2)N(CCCC2CCCC2)C1=N	none (no result: T cruzi inh)
CC(=O)SC(C[N+](=O)[O-])c1cn(C(C)=O)c2ccccc12 (stereo not drawn)	UPR CHOP act 159.3 | CHOP UPR conf inactive
CC(C)P(=O)(Cc1cccc(C#N)c1)C(C)C	none
COc1cccc(/C=C/C(=O)c2ccc3c(c2)OCCO3)c1OC	none (no result: Beta apoptosis)
C[C@@H]1CN([C@H](C)CO)C(=O)c2cc(NC(=O)Nc3ccc4c(c3)OCO4)ccc2O[C@H]1CN(C)Cc1ccncc1	none (no result: T cruzi inh)
O=C(c1cn(-c2ccccc2)nc1-c1ccncc1)n1nnc2ccccc21	UPR CHOP act 98.7 | CHOP UPR conf inactive
COc1ccc(S(=O)(=O)N2CCOC23CCN(S(=O)(=O)c2cc(F)ccc2F)CC3)cc1	none
C[C@@H]1NC(=O)c2cc([N+](=O)[O-])cc(I)c2NCCCC[C@@H](C(N)=O)NC(=O)[C@H](CCC(=O)O)NC1=O	none (no result: T cruzi inh)
C=CCN=c1scc(-c2ccco2)n1/N=C/c1ccc(O)c(O)c1O	UPR CHOP act 161 | CHOP UPR conf 64
Nc1ccc(S(=O)(=O)Nc2ccc(C(=O)c3ccccc3)cc2)cc1	none (no result: Beta apoptosis)
CC1(C)CC(=O)C2=C(C1)Oc1nc3ccccc3cc1C2C(C#N)C#N (stereo not drawn)	UPR CHOP act 63 (no result: T cruzi inh) | CHOP UPR conf 34
COc1ccc(-c2sc3ccc(OC)cc3c2-c2ccc(OCCN3CCOCC3)cc2)cc1	none (no result: T cruzi inh, CSC inhib, Beta apoptosis)
Cn1nc([N+](=O)[O-])c(C(C#N)c2ccccn2)c(Cl)c1=O (stereo not drawn)	T cruzi inh 63.8, CSC inhib 88.4, UPR CHOP act 73.2 | CHOP UPR conf 49.0
CN(CC(=O)Nc1ccccc1C(F)(F)F)C(=O)CCc1nc2ccccc2c(=O)[nH]1	none (no result: Beta apoptosis)
COc1ccc(-c2[nH]c(-c3ccc(SC)cc3)nc2SCC(=O)Nc2nccs2)cc1	none
O=C(Cn1nc(C(=O)O)c2ccccc2c1=O)Nc1ccccc1C(F)(F)F	none
Cc1ccc2nc(-c3ccc(O)c(O)c3)cn2c1	UPR CHOP act 155 | CHOP UPR conf 61
O=C1C=C(N2CCCCC2)c2ccccc2C1=O	CSC inhib 97.4, UPR CHOP act 76.2, Beta apoptosis 117.0 | CHOP UPR conf inactive
COCCCNC(=O)c1cc(Sc2ccc(F)cc2)nc2ccccc12	none
CC1CC1C(=O)Nc1cc(S(=O)(=O)N2CCOCC2)ccc1N1CCCC1 (stereo not drawn)	none
CN(CC(=O)Nc1cccc(F)c1)C(=O)c1cn(-c2ccccc2)nc1-c1cccs1	none
CCCCn1c(/C=N/Nc2nc3ccccc3[nH]2)nc2ccccc21	UPR CHOP act 113, Beta apoptosis 76 (no result: CSC inhib) | CHOP UPR conf 294
O=c1oc(-c2ccc(O)c(O)c2)cc2cccc(O)c12	UPR CHOP act 54 (no result: T cruzi inh, CSC inhib, Beta apoptosis) | CHOP UPR conf inactive
Cc1ccc(Sc2cc(C(=O)NCCN(C)C)c3ccccc3n2)cc1	none
N#CC1=C(N)OC2=C(CC/C2=C\c2ccccc2)C1c1ccccc1 (stereo not drawn)	UPR CHOP act 104 | CHOP UPR conf 180
CSc1ccccc1C(=O)Nc1nc2ccccc2[nH]1	none
COc1cc(/C=N/NC(=O)CNC(=O)c2ccccc2)ccc1OC(=O)c1cccs1	none
COc1cccc(-c2nc(CS(=O)CC(=O)NCc3ccccc3)c(C)o2)c1 (stereo not drawn)	UPR CHOP act 69 | CHOP UPR conf inactive
CC(NC(=O)C12CC3CC(CC(C3)C1)C2)C(=O)NN=Cc1ccc([N+](=O)[O-])o1 (stereo not drawn)	UPR CHOP act 197.3 (no result: T cruzi inh) | CHOP UPR conf inactive
CCOC(=O)C(=Cc1ccc(F)cc1)C(=O)OCC	CSC inhib 96, UPR CHOP act 122 | CHOP UPR conf 140
Cc1ccccc1Oc1nc(-c2ccccn2)nc2ccccc12	UPR CHOP act 48.6, Beta apoptosis 87.6 | CHOP UPR conf inactive
COc1ccc(C(=O)Sc2ccc(Cl)cc2)cc1OC	UPR CHOP act 87 | CHOP UPR conf 58
COc1ccc(/C=C\c2nc(=O)c3ccccc3o2)cc1	UPR CHOP act 57 (no result: CSC inhib, Beta apoptosis) | CHOP UPR conf 121
CSc1ncccc1C(=O)Nc1cccc(S(=O)(=O)N2CCCCCC2)c1	none (no result: T cruzi inh)
N#Cc1ccccc1Cn1cc(/C=C/[N+](=O)[O-])c2ccccc21	UPR CHOP act 85 (no result: CSC inhib, Beta apoptosis) | CHOP UPR conf inactive
N#C/C(=C\c1cccc2ccccc12)c1nn(-c2ccccc2)c(N)c1C#N	none
O=C(CN1CCN(c2ccccc2F)CC1)c1ccc(O)c(O)c1	UPR XBP1 act 49.5, UPR CHOP act 108.1 | CHOP UPR conf 40.6
CCOC(=O)CC(NC(=O)Cn1nnc(-c2ccccc2F)n1)c1ccccc1Cl (stereo not drawn)	none
COc1ccc(NC(=O)C2CCN(c3cnccn3)CC2)cc1OC	none
COc1ccc(-c2ccc(-c3nc4c(c(=O)[nH]c(=O)n4Cc4ccccc4)n3C)o2)c([N+](=O)[O-])c1	UPR CHOP act 59 (no result: CSC inhib) | CHOP UPR conf 41
Cc1ccc(S/C=C\C(=O)c2ccccc2)cc1	UPR CHOP act 69 (no result: CSC inhib, Beta apoptosis) | CHOP UPR conf 56
N=C1/C(=C/c2cccn2-c2ccc([N+](=O)[O-])cc2)C(=O)N=C2SC=CN12	UPR CHOP act 53.9 | CHOP UPR conf inactive
COc1ccc(F)cc1S(=O)(=O)NCCCn1ccnc1	none
O=C(c1cc(COc2ccc3ncccc3c2)on1)N1CCCC1	none
